From PubChem
KCNQ1 pot – potentiators or activators of KCNQ1 channel, primary screen, cell-based, thallium flux, high-throughput; CHO-K1 KCNQ1, thallium flux FluxOR fluorescence; hits give high values; B-score at 10 µM; 310,000 tested, 0.35% active;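 active means fluorescence ratio B-score, a plate-corrected score, at least three library SD, with initial intensity B-score within 5 SD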
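Schedule – 37 °C overnight plating, 90-min dark dye load, 20-min compound pretreatment · System – stable KCNQ1 CHO-K1 line · Probe or stimulus – thallium- and potassium-containing depolarizing buffer · Measured by – kinetic FluxOR fluorescence, 10 s baseline plus 110 s post-stimulus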
KCC2 mod – KCC2 cotransporter modulators, thallium flux, primary screen, cell-based, HEK293 KCC2, FluoZin-2 fluorescence, MLSMR; 190,000 tested, 2.2% active; KCC2 cells, thallium flux FluoZin-2 fluorescence; B-score of Tl+ flux slope (higher = more flux/activation; lower = inhibition) at 10 µM; Solute carrier family 12 member 5 (Homo sapiens), Q9H2X9; AID 1456, 2008;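 active means thallium flux slope and its plate-corrected score both differing from the plate sample mean at a set confidence after two filtering rounds, in either direction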;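 further: slope of fluorescence scaled to starting intensity during 10 to 20 s after thallium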
KCNQ1 inh – inhibitors of human KCNQ1 channel, primary screen, cell-based, thallium flux, high-throughput; CHO-K1 KCNQ1, FluxOR thallium flux fluorescence; hits give high values; B-score at 10 µM; 310,000 tested, 1.3% active;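 active means compounds whose thallium flux B-score, printed positive for inhibition, exceeds three library SD while starting fluorescence stays within three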;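 further: channel opened by potassium depolarization with thallium stimulus after 20 min compound exposure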
KCNK9 block – KCNK9 potassium channel inhibitors, primary screen, HEK293 cells, thallium flux. B-score at 10 µM. 310,000 tested, 1.2% active. FluxOR thallium flux fluorescence; hits give low values. Potassium channel subfamily K member 9 (Homo sapiens), Q9NPC2;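 active means ratio B-score over 3 SD below the library mean, with starting fluorescence within 5 SD of its mean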;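 further: negative B-score means less thallium flux so channel inhibition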
KCNK3 inh – human KCNK3 channel inhibitors, primary screen, CHO cells, FluxOR thallium flux, B-score. Potassium channel subfamily K member 3 (Homo sapiens), O14649. AID 602410, 2012. B-score at 10 µM. 340,000 tested, 0.84% active. FluxOR fluorescence; hits give low values;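 active means B-score under library mean minus 4 SD, starting fluorescence ratio at most library mean plus 5 SD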;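 further: more negative B-score means stronger inhibition of thallium flux through KCNK3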
hERG protect – hERG rescue from dofetilide block, primary screen, cell-based, CHO-hERG, FluxOR thallium flux, dofetilide IC70; dofetilide IC70 present; Voltage-gated inwardly rectifying potassium channel KCNH2 (Homo sapiens), Q12809; 310,000 tested, 0.51% active; AID 1511, 2009; activation (rescue from dofetilide block), less the hit threshold, % at 10 µM;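 active means activation above the mean of controls blocked by dofetilide plus 5 SD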;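 further: thallium influx through hERG after potassium depolarization seen as dye fluorescence rise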
KCNQ1 block val – KCNQ1 potassium channel inhibitors, confirmation, cell-based, Tl flux, duplicate. shares compounds with KCNQ1 inh. KCNQ1 cell line, FluxOR thallium flux fluorescence. inhibition, % at 10 µM. 1,600 tested, 93% active. AID 588353, 2011;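 active means primary screen active, with duplicate mean exceeding buffer control mean plus 3 SD of buffer wells, cut at about 28% in these data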;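 further: 0% = buffer control ratio and 100% = XE991 inhibitor control ratio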
CHO Tl flux – thallium flux effects in parental CHO cells, counter-screen for KCNQ1 inhibitor project, cell-based, Tl flux | fluorescence ratio (Tl flux) at 10 µM | parental CHO-K1, FluxOR thallium flux fluorescence ratio; hits give low values; zero means no signal rise above baseline | 1,600 tested, 21% active | shares compounds with KCNQ1 inh;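 active means mean of duplicate thallium-flux fluorescence ratios in parental host cells more than 5 SD below the buffer control mean, cut at about 0.38 in these data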;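 further: ratio is peak minus minimum fluorescence divided by baseline fluorescence; actives read low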
KCNQ1 APC inh – KCNQ1 channel inhibitors, confirmation, orthogonal assay, cell-based, automated electrophysiology; calls only at 10 µM; 490 tested, 20% active; shares compounds with KCNQ1 inh; KCNQ1-CHO cells, automated patch clamp current;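 active means KCNQ1 current drop exceeding 3 SD of negative control wells, seen in both duplicate runs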;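 further: steady state current during a 2 s step from -80 to +40 mV; negative values mean current inhibition and positive values mean potentiation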
KCNQ2 inh – KCNQ2 channel inhibition, selectivity assay for KCNQ1 inhibitor project, cell-based; 1,600 tested, 71% active; inhibition, % at 10 µM; shares compounds with KCNQ1 inh; KCNQ2 cells, FluxOR thallium flux fluorescence;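 active means mean percent inhibition of the KCNQ2 thallium signal more than 5 SD above the buffer-only control wells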;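 further: KCNQ2 expressed in CHO cells; 0% = buffer control wells and 100% = XE-991 inhibitor control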
Target sequence (O88943 whole entry, looked up): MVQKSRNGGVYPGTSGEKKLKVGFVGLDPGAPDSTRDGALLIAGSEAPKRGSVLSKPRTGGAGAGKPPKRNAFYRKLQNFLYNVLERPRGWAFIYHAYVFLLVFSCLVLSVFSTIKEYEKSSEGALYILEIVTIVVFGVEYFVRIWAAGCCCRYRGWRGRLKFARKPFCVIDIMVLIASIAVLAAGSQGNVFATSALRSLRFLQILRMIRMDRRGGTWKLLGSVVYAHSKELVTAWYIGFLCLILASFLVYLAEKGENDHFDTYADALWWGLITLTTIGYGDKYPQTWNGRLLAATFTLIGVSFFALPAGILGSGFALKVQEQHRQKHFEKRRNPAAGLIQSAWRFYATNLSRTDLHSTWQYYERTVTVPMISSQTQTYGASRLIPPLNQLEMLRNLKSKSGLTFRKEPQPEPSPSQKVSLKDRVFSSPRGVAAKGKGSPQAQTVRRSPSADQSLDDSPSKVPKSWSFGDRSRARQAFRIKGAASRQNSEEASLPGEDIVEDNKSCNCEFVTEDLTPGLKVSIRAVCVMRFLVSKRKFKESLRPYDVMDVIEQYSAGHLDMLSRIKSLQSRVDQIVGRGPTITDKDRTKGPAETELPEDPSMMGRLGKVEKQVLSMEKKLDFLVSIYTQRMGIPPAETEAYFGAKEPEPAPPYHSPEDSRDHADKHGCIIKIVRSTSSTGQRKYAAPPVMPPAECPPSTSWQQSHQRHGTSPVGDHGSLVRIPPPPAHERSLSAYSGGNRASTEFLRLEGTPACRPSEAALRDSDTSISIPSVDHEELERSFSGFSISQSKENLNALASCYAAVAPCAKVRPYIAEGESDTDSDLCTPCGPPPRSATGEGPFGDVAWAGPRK
KCNQ1-KCNE1 inh – KCNQ1/KCNE1 channel inhibition, selectivity assay for KCNQ1 inhibitor project, CHO-K1 cells, thallium flux, FluxOR; shares compounds with KCNQ1 inh; FluxOR thallium flux fluorescence; inhibition, % at 10 µM; AID 652147, 2013; 1,600 tested, 77% active;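 active means mean percent inhibition of duplicate wells above the buffer-only control mean plus 3 SD of those controls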;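 further: 0% = buffer only wells and 100% = XE-991 inhibitor control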
Numbers without * were called inactive; i = inactive; x = no result shown; + = active, no number. The list is not random: actives were taken first. Their share in the collection is about 4.1%.

SMILES | KCNQ1 pot | KCC2 mod | KCNQ1 inh | KCNK9 block | KCNK3 inh | hERG protect | KCNQ1 block val | CHO Tl flux | KCNQ2 inh | KCNQ1-KCNE1 inh | others
C/C(Sc1nnc(Cc2ccccc2)o1)=C(\O)c1ccccc1 | x | x | x | x | i | x | x | x | x | x
COC(=O)c1cc(OC)c(OC)cc1NC(=S)Nc1cccc(Cl)c1 | i | x | 7* | i | i | -6 | 60* | 0.51 | i | i
O=C(Nc1ccccc1N1CCOCC1)c1cc(=O)[nH]c2ccccc12 | x | x | x | x | i | x | x | x | x | x
CCOc1cc2c3c(c1)C1(Nc4ccccc4S1)C(=O)N3C(C)(C)CC2C (configuration not stated) | i | 0.67 | 8* | i | i | -11 | 96* | 0.48 | i | 77%* | KCNQ1 APC inh=i
CN(C)c1ccc(N=Cc2ccco2)cc1 | x | x | x | x | i | x | x | x | x | x
Cc1cccc(-c2c3c(=O)n(C)c(=O)n(C)c3cn2-c2ccc(O)cc2)c1 | i | -2.2 | 6* | i | i | -15 | 76* | 0.49 | i | 96%*
Cc1ccc2nc(SCC(=O)Nc3cc(C(C)(C)C)nn3-c3ccccc3)[nH]c2c1 | i | -0.097 | 8* | i | i | -10 | 96* | 0.42 | 111%* | 141%* | KCNQ1 APC inh=+
CCc1ccc(N2CCN(S(=O)(=O)CC34CCC(CC3=O)C4(C)C)CC2)cc1 (configuration not stated) | i | x | i | i | i | -10 | x | x | x | x
Cc1ccc(NC(=S)N(CCCN2CCCC2)Cc2cccn2Cc2ccc(Cl)cc2)cc1C | i | 0 | i | i | i | -16 | x | x | x | x
Cc1cccc2[nH]c3c(N4CC=C(c5ccc(F)cc5)CC4)ncnc3c12 | i | -0.25 | 14* | i | i | -14 | 162* | 0.33* | 134%* | +
C/C(CC(=O)Nc1ccc(N(C)C)cc1)=N\NC(=O)c1ccc(C(C)(C)C)cc1 | i | x | i | i | i | -3 | x | x | x | x
Cc1ccccc1OCCCCn1cnc2ccccc21 | i | x | 9* | i | i | -16 | 136* | 0.47 | 100%* | 59%* | KCNQ1 APC inh=i
Cc1ccccc1-n1c(SCc2csc(Nc3ccccc3)n2)nnc1-c1cccnc1 | i | -0.97 | i | i | i | -18 | x | x | x | x
CCOc1ccc(N=C2NC(=O)S/C2=C\c2ccc(N(C)C)cc2)cc1 | i | x | 10* | i | i | -15 | 181* | 0.42 | i | i
COc1ccc(C2c3cc4c(cc3OC(N3CCOCC3)C2C)OCO4)c(OC)c1 (configuration not stated) | x | x | x | x | i | x | x | x | x | x
Cc1csc(NC(=O)C(Cc2ccccc2)n2cccc2)n1 (configuration not stated) | i | 1.6 | 13* | i | i | -18 | 54* | 0.45 | 62%* | 86%*
COc1cccc(CSCC(=O)NCCc2ccccc2)c1OC | i | x | i | i | i | -5 | x | x | x | x
COc1cc2c(cc1OC)-c1nc3ccccc3c(=O)n1C(C)(C)C2 | i | 0.3 | i | i | i | -13 | x | x | x | x
NC(=O)COC(=O)c1ccc(Cl)c(S(=O)(=O)N(Cc2ccccc2)c2ccc(Cl)cc2)c1 | i | -2.1 | i | i | i | -8 | x | x | x | x
CC(C)C[C@H]1CNC(=S)N1CC1CCN(CCCC2CCCC2)CC1 | x | x | x | x | i | x | x | x | x | x
CC(C)(C)C(=O)Cn1c(=N)n(Cc2ccccc2)c2ccccc21 | i | 1.4 | 7* | i | i | -16 | 86* | 0.39 | 114%* | 90%*
Clc1ccc(OCCN2CCN(c3ncnc4sccc34)CC2)cc1 | i | -2.2 | 12* | i | i | -33 | 156* | 0.38* | 104%* | 138%*
CCc1cc2c(COC(=O)c3cccc(NS(C)(=O)=O)c3)cc(=O)oc2cc1O | i | x | i | i | i | -8 | x | x | x | x
Cc1cc(NC(=O)c2ccc(F)cc2F)n(-c2nc3ccccc3[nH]2)n1 | i | 0.88 | i | i | i | 0 | x | x | x | x
Cc1ccc(C)c(S(=O)(=O)N2CCN(C(=O)c3cc(-c4cccs4)nn3-c3ccccc3)CC2)c1 | i | x | 9* | i | i | -15 | 0 | 0.45 | 79%* | 46%*
SMILES | KCNQ1 pot | KCC2 mod | KCNQ1 inh | KCNK9 block | KCNK3 inh | hERG protect | KCNQ1 block val | CHO Tl flux | KCNQ2 inh | KCNQ1-KCNE1 inh | others
CCc1ccc(NC(=O)c2cnc(N3CCN(c4ccccn4)CC3)c3ccccc23)cc1 | i | -1.4 | 8* | i | i | -27 | 89* | 0.37* | 104%* | 141%*
O=C(Nc1ccncc1)Nc1cccc(F)c1 | i | x | 8* | i | i | -17 | 48* | 0.55 | i | 42%*
CCOC(=O)N1CCN(C(=O)COc2cccc3c2CCN(Cc2ccc(F)cc2)C3=O)CC1 | i | -0.19 | i | i | i | -9 | x | x | x | x
CC(C)Cn1c(N)c(C(=O)COC(=O)c2cc(-c3ccccc3)nc3ccccc23)c(=O)n(C)c1=O | i | 0.81 | 7* | i | i | -10 | 106* | 0.44 | 120%* | 156%* | KCNQ1 APC inh=i
O=Cc1ccc(F)c([B-](F)(F)F)c1 | x | x | x | x | i | x | x | x | x | x
Clc1ccc2[nH]c(-c3ccccc3)cc2c1 | i | -0.15 | 9* | i | i | -3 | 131* | 0.52 | 92%* | 132%* | KCNQ1 APC inh=i
